Columns and labels:
[1] = folding enthalpy; higher = less favourable; fluorescence melt of hairpins on a sequencing array, two-state fit; settings: sodium 0.088 M
Method in brief: (§1)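 Library hairpins on a sequenced MiSeq flow cell carried annealed Cy3 and quencher oligos, and their Cy3 fluorescence was imaged in 50 mM Na-HEPES pH 8.0 with 25 mM NaCl, in 2.5 °C steps up to 60 °C. Signals were normalised to Cy3 before quenching and to control constructs. Melting temperature and folding enthalpy were obtained from bootstrapped two-state fits, combined by inverse-variance weighting across four replicates, and the fitted temperatures were then raised by 9.35 °C to match UV melts.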

[2] = melting temperature; fluorescence melt of hairpins on a sequencing array, two-state fit, raised by 9.35 °C to match UV melts; settings: sodium 0.088 M
Method in brief: as §1

Sequence | folding enthalpy [1] | Tm [2]
TGGAGGAAACTCCA (((((....))))) | -17.4 kcal/mol | 46 °C
GTTCCCCGAAAGGGAAC (((.(((....)))))) | -29.6 kcal/mol | 61.2 °C
TGGTTGAAAAACCA (((((....))))) | -15.1 kcal/mol | 47 °C
GGCAGTGCGAAAGCAGCC (((..(((....)))))) | -19.7 kcal/mol | 53 °C
GTTTGTCGAAAGACGAAC (((.(((....))).))) | -39 kcal/mol | 53.1 °C
GGATGCGCGAAAGCGTCC (((..(((....)))))) | -12.3 kcal/mol | 41 °C
GGTCGCGGAAACGCGGTC (..((((....))))..) | -13.2 kcal/mol | 47.4 °C
GATCAGTTCCTGATC ((((((...)))))) | -42.9 kcal/mol | 50.9 °C
GAGTAACGAAAGTTCTC (((.(((....)))))) | -21.9 kcal/mol | 37.1 °C
GATCCACGATGGATC ((((((...)))))) | -27 kcal/mol | 48.6 °C
CGAGTCCGGAAACGGTCG (((..(((....)))))) | -12.3 kcal/mol | 42.4 °C
GTCGTCGAAAGACAGAC ((((((....))).))) | -26.7 kcal/mol | 51.6 °C
GCGTGTCCGAAAGGACGC (((..(((....)))))) | -9.9 kcal/mol | 50.1 °C
GTCTGCGGAAACGTAGGC (.((.((....)).)).) | -26.7 kcal/mol | 42.4 °C
GGAGTCGAAAGACAATCC ((((((....)))..))) | -15.4 kcal/mol | 32.5 °C
GTGTTACGAAAGTACAC (((.(((....)))))) | -27 kcal/mol | 47.9 °C
GTGGCAGGAAACCGCCAC (((((.(....).))))) | -46.8 kcal/mol | 55.9 °C
GGGTCACGAAAGTGTCCC (((.(((....))).))) | -39.8 kcal/mol | 59.6 °C
GATCGAATCGTCGATC ((((((....)))))) | -32.1 kcal/mol | 51.4 °C
GCCCACGAAAGTGTAGGC ((((((....)))..))) | -24.5 kcal/mol | 52.8 °C
GCTATGCGAAAGCAGAGC (((.(((....))).))) | -49 kcal/mol | 60.6 °C
GTCGCCCGAAAGGGGAC (((.(((....)))))) | -21.4 kcal/mol | 55.2 °C
GATCCAAGAATGGATC ((((((....)))))) | -30.2 kcal/mol | 46.7 °C
GATCAAATCATTGATC ((((((....)))))) | -32.8 kcal/mol | 41.8 °C

Sequence | folding enthalpy [1] | Tm [2]
GATCTTAAGTAAGATC ((((((....)))))) | -25.5 kcal/mol | 42.8 °C
GAAGTGGGAAACTACTTC (((((.(....).))))) | -37.4 kcal/mol | 43.1 °C
GAGTGTGGAAACACATTC ((.((((....)))).)) | -17.6 kcal/mol | 42.5 °C
GTGACCGAAAGGTAACAC ((((((....)))..))) | -16.9 kcal/mol | 47.1 °C
GATCTAGTTGTAGATC ((((((....)))))) | -28.2 kcal/mol | 41.2 °C
GCGGAAAGCCGC ((((....)))) | -16.3 kcal/mol | 48.5 °C
GCGCACGAAAGTGTCCGC ((((((....)))..))) | -18.6 kcal/mol | 48 °C
GTATCCGGAAACGGACAC ((.((((....)))).)) | -19.8 kcal/mol | 39 °C
GATCTGGCACCAGATC ((((((....)))))) | -41.3 kcal/mol | 55.1 °C
CGGCCGGAAACGGATCCG ((((((....)))..))) | -22 kcal/mol | 39.8 °C
GGCGGAGGAAACTCCGTC (.(((((....))))).) | -25.7 kcal/mol | 61.2 °C
GCAAGGTCGAAAGACTGC (((..(((....)))))) | -19.1 kcal/mol | 40.5 °C
GCACACGAAAGTGTGTGC ((((((....)))..))) | -18.9 kcal/mol | 68.2 °C
GCCCCGCGAAAGCTGTGC ((.(.((....)).).)) | -12.1 kcal/mol | 30.4 °C
GAGCTCGGAAACGGGTTC ((.(.((....)).).)) | -14.2 kcal/mol | 42.3 °C
GATCGAAAGTCGATC ((((((...)))))) | -30.5 kcal/mol | 48.8 °C
GCCTAGCGAAAGCTGCGC ((..(((....)))..)) | -17.6 kcal/mol | 49.6 °C
GCTCAGCGAAAGCCCAGC (((..((....))..))) | -12.1 kcal/mol | 37.2 °C
GCGATGCGAAAGCGACGC (((..((....))..))) | -29.5 kcal/mol | 65.7 °C
GATCTCGCAGAGATC ((((((...)))))) | -30.5 kcal/mol | 68 °C
GCAACCGAAAGGTCCTGC ((((((....)))..))) | -9.82 kcal/mol | 27.9 °C
AGCCAGAAATGGCT (((((....))))) | -19.1 kcal/mol | 54.4 °C
GAGTTTGGAAACAAACTC (((((((....))))))) | -43.1 kcal/mol | 58.3 °C
GCCGTGCGAAAGCCCTGC ((.(.((....)).).)) | -9.62 kcal/mol | 30.3 °C

Sequence | folding enthalpy [1] | Tm [2]
GCGGATCTCCGC ((((....)))) | -25.3 kcal/mol | 59.6 °C
GGTCTCGGAAACGAGATC (.(((((....))))).) | -38.2 kcal/mol | 52.1 °C
GACGCTACGAAAGTAGTC (((..(((....)))))) | -13.2 kcal/mol | 35.9 °C
CGTTCGGAAACGATACG ((((((....))).))) | -27.1 kcal/mol | 42.1 °C
CGAGTCGGAAACGAATCG (((.(((....))).))) | -39.9 kcal/mol | 52.2 °C
GTCCCCGAAAGGGTTGAC ((((((....)))..))) | -15.3 kcal/mol | 33.7 °C
GTTGTCGAAAGACCCAAC ((((((....)))..))) | -11.1 kcal/mol | 26.6 °C
GATTGAGGAAACTCAATC (((((((....))))))) | -52.3 kcal/mol | 53.6 °C
GTCCGGGGAAACCCGGGC (.(((((....))))).) | -21.6 kcal/mol | 65 °C
GATCCAATTCTGGATC ((((((....)))))) | -39.7 kcal/mol | 49.5 °C
GATCCCCAAGGGGATC ((((((....)))))) | -37.4 kcal/mol | 65 °C
GATCAGTAGACTGATC ((((((....)))))) | -40.7 kcal/mol | 51.5 °C
GATCGCCGACGCGATC ((((((....)))))) | -35.7 kcal/mol | 66.5 °C
GCGTTTGGAAACAGATGC ((.(.((....)).).)) | -17.6 kcal/mol | 30.1 °C
GTTATGCGAAAGCACAAC (((.(((....))).))) | -20.3 kcal/mol | 40.4 °C
GGCAACGAAAGTTAGGCC ((((((....)))..))) | -28.3 kcal/mol | 46.2 °C
GGAGCAGAAATGCTCC ((((((....)))))) | -36.9 kcal/mol | 62.3 °C
GCCGCGCGAAAGCGCCGC ((.((((....)))).)) | -16.6 kcal/mol | 59.7 °C
GGTCAGCGAAAGCTAACC (((.(((....))).))) | -25.6 kcal/mol | 46.7 °C
GTGCGGACGAAAGTCCAC (((..(((....)))))) | -12 kcal/mol | 60.9 °C
GCAAATCGAAAGATGTGC (((.(((....))).))) | -28.3 kcal/mol | 48.8 °C
GATCTCGTCGAGATC ((((((...)))))) | -31.1 kcal/mol | 55.7 °C
GTTGACGCGAAAGCGAAC (((..(((....)))))) | -12.9 kcal/mol | 39 °C
GCGAACGGAAACGTCCGC (((.(((....))).))) | -40.2 kcal/mol | 54.6 °C

Sequence | folding enthalpy [1] | Tm [2]
GATCAGTAATCTGATC ((((((....)))))) | -36 kcal/mol | 48.6 °C
GGGCGGTCGAAAGACCCC (((..(((....)))))) | -15.3 kcal/mol | 53.9 °C
GATGTGGGAAACCACGTC ((.((((....)))).)) | -26.5 kcal/mol | 51 °C
GGCCTTCCGAAAGGAGCC (((..(((....)))))) | -19.1 kcal/mol | 38.9 °C
GCGACCCGTCGC ((((....)))) | -40.1 kcal/mol | 60.7 °C
GGTGGGGGAAACCCCGCC ((.((((....)))).)) | -27.5 kcal/mol | 61.4 °C
GTCGGACCGAAAGGTGAC (((..(((....)))))) | -18 kcal/mol | 41.3 °C
GCGTCGCGAAAGCGCGGC ((..(((....)))..)) | -12.6 kcal/mol | 61.1 °C
GCTGAGCGAAAGCAGAGC (((..((....))..))) | -17 kcal/mol | 45.9 °C
GCCTATGGAAACACAGGC ((((.((....)).)))) | -31.7 kcal/mol | 40 °C
GGCGGTGGAAACGCTGCC (((.(.(....).).))) | -21.9 kcal/mol | 54.6 °C
GGAATCGAAAGATATCC ((((((....))).))) | -13.4 kcal/mol | 29.1 °C
GTTGATGGAAACACCAAC ((((.((....)).)))) | -30.2 kcal/mol | 37 °C
GCCTGACGAAAGTCGGC (((.(((....)))))) | -23.2 kcal/mol | 63.1 °C
GAAAGCGAAAGCTATTTC ((((((....)))..))) | -11.8 kcal/mol | 25.2 °C
GCTCGAGCGAAAGCTAGC (((..(((....)))))) | -13.2 kcal/mol | 39.1 °C
CAGCTGAAAAGCTG (((((....))))) | -25.4 kcal/mol | 58.6 °C
GTCTTGGGAAACCAGGAC (((.(((....))).))) | -30.3 kcal/mol | 47.2 °C
GCGGAAGTCCGC ((((....)))) | -20.9 kcal/mol | 56 °C
GTCAGCGGAAACGCCGAC (((.(((....))).))) | -26.9 kcal/mol | 49.2 °C
GGTGATCCGAAAGGAACC (((..(((....)))))) | -18.7 kcal/mol | 33.2 °C
